Measured values from different studies.
DPP4: Dipeptidyl peptidase 4 (DPP4, Homo sapiens, UniProt P27487)
AKT1: RAC-alpha serine/threonine-protein kinase (AKT1, Homo sapiens, UniProt P31749)
CDK1: Cyclin-dependent kinase 1 (CDK1, Homo sapiens, UniProt P06493)

Compound	target	assay	conditions	quantity	result
Cn1c(=O)cc(N2CCC(N)CC2)n(Cc2nc3ccc(Br)cc3c(=O)n2-c2ccccc2)c1=O	DPP4	enzyme activity, inhibitor	20 µM	inhibition	12.9%
Cc1cc([C@@H](C)Nc2ccccc2C(=O)O)c2nc(N3CCC(F)(F)CC3)c(C#N)c(=O)n2c1	AKT1	binding, competition with immobilised ligand	1 µM	remaining binding	100%
COc1ccc(S(=O)(=O)N(CC(=O)NO)CC(C)C)cc1	Stromelysin-2 (Homo sapiens, UniProt P09238)	enzyme activity, inhibitor	0.5 µM	inhibition	47.4%
COc1cc(-c2cncc3c2CN(C)Cc2cc(N4CCNCC4)ccc2-3)cc(OC)c1OC	Cyclin-dependent kinase 9, with cyclin T1 (CDK9, Homo sapiens, UniProt P50750)	enzyme activity, inhibitor	1 µM	remaining activity	100%
CN(C)c1ncnc2c1ncn2[C@@H]1O[C@H](CCl)[C@@H](NC(=O)[C@H](CSC(c2ccccc2)c2ccccc2)NC(=O)OC(C)(C)C)[C@H]1O	Aminopeptidase N (ANPEP, Homo sapiens, UniProt P15144)	enzyme activity, inhibitor, fluorescence	10 µM	inhibition	4.6%
O=C1NC(=NCc2cccs2)S/C1=C\c1ccc2ncccc2c1	CDK1	enzyme activity, inhibitor, ADP detection	100 µM	inhibition	100%
CNc1ncc2c(/C=C/C(=O)N3CCC(OC)CC3)nn(Cc3cccc(C(F)(F)F)c3)c2n1	AKT1	enzyme activity, inhibitor, radiometric	1 µM	remaining activity	101%
C=CC(=O)N1CCC(COCC(=O)N2CCN(c3nc(-c4cnc(N)nc4C(F)F)nc(N4CCOC[C@@H]4C)n3)CC2)CC1	Cyclin-dependent kinase 9 (CDK9, Homo sapiens, UniProt P50750)	binding, competition with immobilised ligand	1 µM	remaining binding	100%
Cn1c(=O)cc(N2CCC(N)CC2)n(Cc2nc3ccccc3c(=O)n2-c2cccc(C(F)(F)F)c2)c1=O	DPP4	enzyme activity, inhibitor	20 µM	inhibition	25.6%
Cc1cc2cc(Oc3ccnc(Nc4cccc(CS(=O)(=O)NCCN(C)C)c4)n3)ccc2[nH]1	CDK1	enzyme activity, inhibitor, ADP detection	100 µM	inhibition	100%
Cn1c(=O)cc(N2CCC(N)CC2)n(Cc2nc3ccc(Br)cc3c(=O)n2-c2cccc(F)c2)c1=O	DPP4	enzyme activity, inhibitor	20 µM	inhibition	46.8%
CCO[C@@H](Cc1ccc(OCCc2ccc(OS(C)(=O)=O)cc2)cc1)C(=O)O	CDK1	enzyme activity, inhibitor, ADP detection	10 µM	inhibition	65.9%
